Experimental data taken from ChEMBL document CHEMBL2390854, “Green synthesis of tetrahydropyrimidine analogues and evaluation of their antimicrobial activity” (2013).
Values after ≈ are worked out from the molar mass of the structure shown.

What was measured:
Aspergillus flavus = experiment: Antifungal activity against Aspergillus flavus NCIM 539 by agar dilution method; type: functional
Outline: (§1)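 MIC determined by standard agar dilution per CLSI guidelines. Fluconazole and miconazole were reference drugs, and dimethyl sulfoxide was the solvent control.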

Escherichia coli [1] = experiment: Antibacterial activity against Escherichia coli NCIM 2256 by broth dilution method; type: functional
Outline: (§2)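 MIC by broth dilution following CLSI guidelines. Ciprofloxacin and ampicillin served as reference drugs.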

Candida albicans = experiment: Antifungal activity against Candida albicans NCIM 3471 by agar dilution method; type: functional; outline: as §1
Aspergillus niger = experiment: Antifungal activity against Aspergillus niger NCIM 1196 by agar dilution method; type: functional; outline: as §1
Staphylococcus aureus = experiment: Antibacterial activity against Staphylococcus aureus NCIM 2901 by broth dilution method; type: functional; outline: as §2
Escherichia coli [2] = experiment: Antibacterial activity against Escherichia coli NCIM 2256 by broth dilution method
Bacillus subtilis = experiment: Antibacterial activity against Bacillus subtilis NCIM 2063 by broth dilution method; type: functional; outline: as §2

Structure (SMILES)	MIC (Aspergillus flavus) [µg/mL]	MIC (Escherichia coli [1]) [µg/mL]	MIC (Candida albicans) [µg/mL]	MIC (Aspergillus niger) [µg/mL]	MIC (Staphylococcus aureus) [µg/mL]	MIC (Escherichia coli [2]) [µg/mL]	MIC (Bacillus subtilis) [µg/mL]
COC(=O)C1=C(C(=O)OC)N(c2ccc(O)cc2)CN(c2ccc(O)cc2)C1	50 (≈ 130 µM)	80 (≈ 208 µM)	75 (≈ 195 µM)	50 (≈ 130 µM)	90 (≈ 234 µM)	80 (≈ 208 µM)	–
COC(=O)C1=C(C(=O)OC)N(c2cccc([N+](=O)[O-])c2)CN(c2cccc([N+](=O)[O-])c2)C1	100 (≈ 226 µM)	80 (≈ 181 µM)	100 (≈ 226 µM)	100 (≈ 226 µM)	80 (≈ 181 µM)	–	100 (≈ 226 µM)
COC(=O)C1=C(C(=O)OC)N(c2ccccn2)CN(c2ccccn2)C1	12.5 (≈ 35.3 µM)	60 (≈ 169 µM)	25 (≈ 70.5 µM)	25 (≈ 70.5 µM)	80 (≈ 226 µM)	–	40 (≈ 113 µM)
COC(=O)C1=C(C(=O)OC)N(c2nc3ccc(OC)cc3s2)CN(c2nc3ccc(OC)cc3s2)C1	12.5 (≈ 23.7 µM)	40 (≈ 76 µM)	25 (≈ 47.5 µM)	12.5 (≈ 23.7 µM)	100 (≈ 190 µM)	–	25 (≈ 47.5 µM)
CCOC(=O)C1=C(C(=O)OCC)N(c2nc3ccc(OC)cc3s2)CN(c2nc3ccc(OC)cc3s2)C1	12.5 (≈ 22.5 µM)	15 (≈ 27 µM)	25 (≈ 45.1 µM)	12.5 (≈ 22.5 µM)	100 (≈ 180 µM)	–	20 (≈ 36.1 µM)
COC(=O)C1=C(C(=O)OC)N(c2ccccc2)CN(c2ccccc2)C1	25 (≈ 70.9 µM)	60 (≈ 170 µM)	50 (≈ 142 µM)	25 (≈ 70.9 µM)	90 (≈ 255 µM)	–	30 (≈ 85.1 µM)
COC(=O)C1=C(C(=O)OC)N(c2ccc(Cl)cc2)CN(c2ccc(Cl)cc2)C1	25 (≈ 59.3 µM)	60 (≈ 142 µM)	25 (≈ 59.3 µM)	25 (≈ 59.3 µM)	100 (≈ 237 µM)	–	40 (≈ 94.9 µM)
CCOC(=O)C1=C(C(=O)OCC)N(c2ccccc2)CN(c2ccccc2)C1	25 (≈ 65.7 µM)	15 (≈ 39.4 µM)	50 (≈ 131 µM)	25 (≈ 65.7 µM)	60 (≈ 158 µM)	–	25 (≈ 65.7 µM)
CCOC(=O)C1=C(C(=O)OCC)N(c2ccc(Cl)cc2)CN(c2ccc(Cl)cc2)C1	25 (≈ 55.6 µM)	15 (≈ 33.4 µM)	25 (≈ 55.6 µM)	25 (≈ 55.6 µM)	80 (≈ 178 µM)	–	25 (≈ 55.6 µM)
CCOC(=O)C1=C(C(=O)OCC)N(c2ccc(O)cc2)CN(c2ccc(O)cc2)C1	50 (≈ 121 µM)	50 (≈ 121 µM)	75 (≈ 182 µM)	50 (≈ 121 µM)	100 (≈ 242 µM)	–	40 (≈ 97 µM)
CCOC(=O)C1=C(C(=O)OCC)N(c2cccc([N+](=O)[O-])c2)CN(c2cccc([N+](=O)[O-])c2)C1	100 (≈ 213 µM)	100 (≈ 213 µM)	100 (≈ 213 µM)	100 (≈ 213 µM)	100 (≈ 213 µM)	–	60 (≈ 128 µM)
CCOC(=O)C1=C(C(=O)OCC)N(c2ccccn2)CN(c2ccccn2)C1	12.5 (≈ 32.7 µM)	60 (≈ 157 µM)	25 (≈ 65.4 µM)	25 (≈ 65.4 µM)	100 (≈ 261 µM)	–	20 (≈ 52.3 µM)
CC1(C)S[C@@H]2[C@H](NC(=O)[C@H](N)c3ccccc3)C(=O)N2[C@H]1C(=O)O [AMPICILLIN]	–	50 (≈ 143 µM)	–	–	50 (≈ 143 µM)	50 (≈ 143 µM)	–
O=C(O)c1cn(C2CC2)c2cc(N3CCNCC3)c(F)cc2c1=O [CIPROFLOXACIN]	–	15 (≈ 45.3 µM)	–	–	–	–	25 (≈ 75.4 µM)
OC(Cn1cncn1)(Cn1cncn1)c1ccc(F)cc1F [FLUCONAZOLE]	25 (≈ 81.6 µM)	–	40 (≈ 131 µM)	25 (≈ 81.6 µM)	–	–	–
Clc1ccc(COC(Cn2ccnc2)c2ccc(Cl)cc2Cl)c(Cl)c1 (stereo not drawn) [MICONAZOLE]	12.5 (≈ 30 µM)	–	12.5 (≈ 30 µM)	12.5 (≈ 30 µM)	–	–	–
